Experimental data from different studies.
Action: inhibitor
EGFR L858R/T790M: Epidermal growth factor receptor (EGFR, Homo sapiens, UniProt P00533, L858R/T790M)
EGFR: Epidermal growth factor receptor (EGFR, Homo sapiens, UniProt P00533)
EGFR L858R: Epidermal growth factor receptor (EGFR, Homo sapiens, UniProt P00533, L858R)

`CC/C(=N\NC(=O)NCc1cccc(O)c1)c1ccc(O)c(C)c1O` gave an inhibition of -0.6% (Epidermal growth factor receptor (EGFR, Homo sapiens, UniProt P00533, del746-750); enzyme activity; 0.1 µM).
`CCC(=O)Nc1cc(Nc2nc(N3CCc4sccc4C3)c3cccnc3n2)c(OC)cc1N1CCN(C(C)=O)CC1` gave an inhibition of 10% (EGFR L858R/T790M; enzyme activity; ELISA; 0.1 µM).
`COCCOc1cc2ncnc(Nc3cccc(OCCn4ccnc4[N+](=O)[O-])c3)c2cc1OCCOC` gave an inhibition of 28% (EGFR; enzyme activity; FRET; 1 µM).
The inhibition of `C=C(Cl)C(=O)Nc1cc(Nc2nc(N3CCOCC3)c3sccc3n2)c(OC)cc1N(C)CCN(C)C` is reported as 57.8% (EGFR L858R/T790M; enzyme activity; ELISA; 0.1 µM).
`CNc1cccc2cc(C(=O)Nc3ccc(C(=O)O)cc3)c(=O)[nH]c12` gave an inhibition of -1.7% (EGFR; enzyme activity; 10 µM).
With `C=CC(=O)Nc1cc(Nc2nc(N3CCc4sccc4C3)c3cccnc3n2)c(OC)cc1N1CCC(N(C)C)CC1` the inhibition was 36% (EGFR L858R/T790M; enzyme activity; ELISA; 0.1 µM).
With `O=C(CSc1nc2nccnc2c(=O)n1CCc1ccccc1)Nc1nccs1` the inhibition was 1% (EGFR L858R; enzyme activity; 10 µM).
`C=CC(=O)Nc1cc(Nc2nccc(Nc3cc(Cl)c(F)cc3C(C)(C)O)n2)c(OC)cc1N1CC[C@@H](N(C)C)C1` gave an inhibition of 99% (EGFR L858R/T790M; enzyme activity; 1 µM).
`CNCc1ccc(-c2cc(-c3nc(-c4ccc(S(=O)(=O)C(C)C)cc4)cnc3N)on2)cc1` has an inhibition of 0% (EGFR; enzyme activity; 2 µM).
With `C=C(Cl)C(=O)Nc1cc(Nc2nc(N3CCCC3)c3sccc3n2)c(OC)cc1N(C)CCN(C)C` the inhibition was 12.7% (EGFR L858R/T790M; enzyme activity; ELISA; 0.1 µM).
`COc1cc2ncnc(Nc3ccc(Oc4ccccc4)c(C)c3C)c2cc1OC` gave an inhibition of 86% (Epidermal growth factor receptor (EGFR, Homo sapiens, UniProt P00533, L861Q); enzyme activity; 1 µM).
`COc1cc2ncnc(Nc3cccc(OCCn4ccnc4[N+](=O)[O-])c3)c2cc1OCCCN1CCOCC1` has an inhibition of 30% (EGFR; enzyme activity; FRET; 1 µM).
The inhibition of `CSc1nc(C)c(-c2ccnc(Nc3ccc(N4CCOCC4)cc3)c2)[nH]1` is reported as 56.6% (EGFR; cell-free assay; 10 µM).
`C/C=C/C(=O)Nc1cc(Nc2nc(Nc3cnn(C)c3)c3sccc3n2)c(OC)cc1N(C)CCN(C)C` gave an inhibition of 18.3% (EGFR L858R/T790M; enzyme activity; ELISA; 0.1 µM).
`COc1cc2ncnc(Nc3ccc(Oc4ccccc4)cc3C)c2cc1OC` has an inhibition of 64% (EGFR L858R; enzyme activity; 1 µM).
For `CN(C)C1CCN(CC#Cc2nn(C3CCCC3)c3nc(NCc4ccccc4)ncc23)C1` (stereo not drawn), the inhibition was 17% (EGFR; enzyme activity; FRET; 10 µM).
The inhibition of `COc1cc(-c2cc(-c3ccc(N4CCNCC4)cc3)cnc2N)cc(OC)c1OC` is reported as 4% (Epidermal growth factor receptor (EGFR, Homo sapiens, UniProt P00533, T790M); enzyme activity; 1 µM).
`C=C(Cl)C(=O)Nc1cc(Nc2nc(N3CCSCC3)c3sccc3n2)c(OC)cc1N(C)CCN(C)C` gave an inhibition of 50.2% (EGFR L858R/T790M; enzyme activity; ELISA; 0.1 µM).
With `CS(=O)(=O)Nc1cccc(-c2csc(NC(=O)CSc3nc4nccnc4c(=O)n3CCc3ccccc3)n2)c1` the inhibition was -1% (EGFR L858R; enzyme activity; 10 µM).
The inhibition of `COc1cc(N(C)CCN(C)C)c(NC(=O)C=C(C)C)cc1Nc1nc(N2CCc3sccc3C2)c2sccc2n1` is reported as 19.5% (EGFR L858R/T790M; enzyme activity; ELISA; 0.1 µM).
With `COc1cc2nccc(Oc3ccc(NC(=O)c4c5n(n(-c6ccc(F)cc6)c4=O)CCCC5)cc3)c2cc1OC` the inhibition was -2% (EGFR; enzyme activity; 0.1 µM).
